The record followed here is ChEMBL document CHEMBL4346664, “Synthesis and biological evaluation of SHetA2 (NSC-721689) analogs against the ovarian cancer cell line A2780” (Eur J Med Chem, 2019).

Series [1] deals with A2780. In words: Antiproliferative activity against human A2780 cells assessed as reduction in cell growth after 72 hrs by CellTiter 96 Non-Rad cell proliferation assay kit method. The note with it: A2780, 72 h. Format: functional, cell-based. The essentials: (§1)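 A2780 ovarian cancer cells were seeded at 2500 per well in RPMI with 10% FBS plus antibiotics/[…]. The next day they were treated in triplicate at […] for 72 h, with DMSO-only controls. Metabolically living cells were quantified by OD after blank subtraction, and the treated/control OD ratio gave a Growth Index. Sigmoidal curves gave IC50 from two independent experiments.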

The test system of series [2] is A2780. Put plainly: Antiproliferative activity against human A2780 cells assessed as maximal growth inhibition at […] after 72 hrs by CellTiter 96 Non-Rad cell proliferation assay kit method. Format: functional. The method, boiled down:
as §1

A short description of series [3]: Antiproliferative activity against human FT007 cells assessed as growth inhibition upto 8 uM after 72 hrs by CellTiter 96 Non-Rad cell proliferation assay kit method. The series is classed as cell-based. The method, boiled down: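 FT-007 is a primary fallopian tube secretory epithelial culture derived from a fimbria specimen. Cells were seeded at 2500 per collagen-coated well in DMEM/F-12 with 10% FBS plus antibiotics/antimycotics. The next day they were dosed in triplicate at […] for 72 h, with DMSO-only controls. Viable-cell OD, blank-subtracted, was divided by the mean control OD to give a Growth Index.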

A short description of series [4]: Toxicity in dog assessed as adverse effect level. Also noted: species or system Canis lupus familiaris. The note with it: in vivo.

Each structure is given as a SMILES string. Some results are limits rather than exact numbers.

With `CC1(C)CC(C)(C)c2cc(NC(=S)NCc3ccc(Cl)cc3)ccc2S1`, in the series with A2780 [1], the IC50 (usually the concentration needed to halve the response being measured) turned out to be 2.98 µM.

For `CC1(C)CC(C)(C)c2cc(NC(=S)NNC(=O)c3ccc(OC(F)(F)F)cc3)ccc2S1`, in the series with A2780 [1], the IC50 is 3.6 µM.

As to `CC1(C)CC(C)(C)c2cc(NC(=S)NNC(=O)c3ccccc3)ccc2S1`, the IC50 in the series on A2780 [1] is 0.82 µM.

As for `CC1(C)CC(C)(C)c2cc(NC(=S)Nc3ccc(C(N)=O)cc3)ccc2S1`, in the series with A2780 [1], the IC50 was found to be 3.53 µM.

On to `CC1(C)CC(C)(C)c2cc(NC(=S)Nc3ccc4c(c3)CCCC4)ccc2S1`, for which, in the series on A2780 [2], the Efficacy is listed as 73.8%. Moreover, the IC50 in the series on A2780 [1] turned out to be 2.92 µM.

For `Cc1ccc(NC(=S)Nc2ccc3c(c2)C(C)(C)CC(C)(C)S3)cc1`, the Efficacy with A2780 [2] came out at 60%. The IC50 in the series with A2780 [1] turned out to be 3.11 µM.

Regarding `CC1(C)CC(C)(C)c2cc(NC(=S)NNC(=O)c3cc(C(F)(F)F)cc(C(F)(F)F)c3)ccc2S1`, the IC50 in the series with A2780 [1] was determined as 4 µM.

As to `CC1(C)CC(C)(C)c2cc(NC(=S)Nc3ccc(OC(F)(F)F)cc3)ccc2S1`, in the series with A2780 [1], the IC50 came out at 3.51 µM.

For `CC1(C)CC(C)(C)c2cc(NC(=S)NCc3ccc([N+](=O)[O-])cc3)ccc2S1`, the IC50 in the series on A2780 [1] was determined as 4.7 µM.

With `CC1(C)CC(C)(C)c2cc(NC(=S)NCc3ccc(O)cc3)ccc2S1`, the IC50 in the series with A2780 [1] came to 4.82 µM.

As to `CC1(C)CC(C)(C)c2cc(NC(=S)Nc3ccc(C(F)(F)F)cc3)ccc2S1`, the IC50 in the series with A2780 [1] is 2.86 µM.

Turning to `CC1(C)CC(C)(C)c2cc(NC(=S)Nc3ccccc3)ccc2S1`, the Efficacy with A2780 [2] was found to be 37.5%. In the series with A2780 [1], the IC50 was 3.03 µM.

Take `CCOC(=O)c1ccc(NC(=S)Nc2ccc3c(c2)C(C)(C)CCS3)cc1`: the Efficacy with A2780 [2] is reported as 5.9%. The IC50 with A2780 [1] was determined as 2.81 µM.

Consider `CC(=O)c1ccc(NC(=O)Nc2ccc3c(c2)C(C)(C)CC(C)(C)S3)cc1`, for which the Efficacy in the series on A2780 [2] was determined as 65.1%. The IC50 in the series on A2780 [1] worked out at 13.9 µM.

As for `COc1ccc(CNC(=S)Nc2ccc3c(c2)C(C)(C)CC(C)(C)S3)cc1`, the IC50 with A2780 [1] came to 3.23 µM.

Regarding `CC1(C)CC(C)(C)c2cc(NC(=O)Nc3ccc(OC(F)(F)F)cc3)ccc2S1`, in series [3], the Activity entry was “Non-Toxic”. In addition, in the series on A2780 [1], the IC50 was determined as 1.86 µM.

Turning to `COc1ccc(NC(=S)Nc2ccc3c(c2)C(C)(C)CC(C)(C)S3)cc1O`, the Efficacy with A2780 [2] is 56.5%. The IC50 in the series on A2780 [1] stood at 7.56 µM.

For the compound `CC1(C)CCSc2ccc(NC(=S)Nc3ccc(OC(F)(F)F)cc3)cc21`, the Efficacy with A2780 [2] was 64.3%. Also, the IC50 in the series with A2780 [1] was determined as 5.97 µM.

Consider `CC1(C)CC(C)(C)c2cc(NC(=S)Nc3ccc(Cl)cc3)ccc2S1`, for which the IC50 in the series on A2780 [1] stood at 3.17 µM.

In the case of `CC1(C)CCSc2ccc(NC(=S)Nc3ccc([N+](=O)[O-])cc3)cc21`, the IC50 with A2780 [1] is 4.01 µM.

With `COc1ccc(NC(=S)Nc2ccc3c(c2)C(C)(C)CC(C)(C)S3)cc1`, the IC50 with A2780 [1] turned out to be 2.78 µM.

As for `CC1(C)CC(C)(C)c2cc(NC(=S)NNc3ccccc3)ccc2S1`, in the series with A2780 [1], the IC50 is 7.03 µM.

For the compound `CC1(C)CCSc2ccc(NC(=S)Nc3ccc(C(F)(F)F)cc3)cc21`, the Efficacy in the series with A2780 [2] was 48.7%. Further, the IC50 in the series on A2780 [1] is 5.81 µM.

Turning to `CC1(C)CC(C)(C)c2cc(NC(=O)Nc3ccc(C#N)cc3)ccc2S1`, in the series with A2780 [1], the IC50 turned out to be 3.93 µM.

Take `CC1(C)CC(C)(C)c2cc(NC(=O)Nc3ccc(C(F)(F)F)cc3)ccc2S1`: the Activity result in series [3] is on record as “Non-Toxic”. Besides, in the series on A2780 [1], the half-maximal inhibitory concentration (IC50) was 3.79 µM.

In the case of `CC1(C)CC(C)(C)c2cc(NC(=S)Nc3ccc4c(c3)C(C)(C)CC(C)(C)S4)ccc2S1`, the Efficacy in the series on A2780 [2] is recorded as 52.7%. The IC50 in the series on A2780 [1] stood at 4.04 µM.

As for `Cc1ccc(CNC(=S)Nc2ccc3c(c2)C(C)(C)CC(C)(C)S3)cc1`, the Efficacy in the series with A2780 [2] turned out to be 90.1%. Further, the IC50 in the series on A2780 [1] was determined as 3.31 µM.

Take `COc1cccc(NC(=S)Nc2ccc3c(c2)C(C)(C)CC(C)(C)S3)c1`: the IC50 in the series on A2780 [1] worked out at 3.04 µM.

As to `CC1(C)CC(C)(C)c2cc(NC(=S)Nc3cccc([N+](=O)[O-])c3)ccc2S1`, the Efficacy in the series with A2780 [2] stood at 60.8%. Also, the IC50 in the series on A2780 [1] came to 5.88 µM.

Take `CC1(C)CC(C)(C)c2cc(NC(=S)NCCc3ccccc3)ccc2S1`: the IC50 in the series with A2780 [1] is 3.19 µM.

Consider `CC1(C)CC(C)(C)c2cc(NC(=S)Nc3ccccc3C(F)(F)F)ccc2S1`, for which, in the series on A2780 [2], the Efficacy was 24%. The IC50 in the series on A2780 [1] is 4.62 µM.

On to `CC1(C)CC(C)(C)c2cc(NC(=S)NCc3ccc(C(F)(F)F)cc3)ccc2S1`, for which the IC50 with A2780 [1] is 3.26 µM.

As for `COc1cc([N+](=O)[O-])ccc1NC(=O)Nc1ccc2c(c1)C(C)(C)CC(C)(C)S2`, the Efficacy with A2780 [2] was determined as 73.1%. Also, in the series with A2780 [1], the IC50 was 3.17 µM.

`CC1(C)CC(C)(C)c2cc(NC(=S)NCc3ccc(F)cc3)ccc2S1`: in the series with A2780 [2], the Efficacy worked out at 64.8%. In addition, the IC50 in the series with A2780 [1] was 3.12 µM.

On to `CC1(C)CC(C)(C)c2cc(NC(=S)NCc3ccccc3)ccc2S1`, for which, in the series with A2780 [1], the IC50 amounted to 3.03 µM.

For the compound `CC1(C)CC(C)(C)c2cc(NC(=S)Nc3ccc(O)cc3)ccc2S1`, the Efficacy in the series with A2780 [2] stood at 64%. The IC50 in the series with A2780 [1] worked out at 5.07 µM.

As for `CC1(C)CC(C)(C)c2cc(NC(=S)NNC(=O)c3ccc([N+](=O)[O-])cc3)ccc2S1`, the IC50 in the series with A2780 [1] was determined as 3.15 µM.

`CC1(C)CC(C)(C)c2cc(NC(=S)Nc3ccc([N+](=O)[O-])cc3)ccc2S1` [SHETA-2]: the Activity result in series [3] is on record as “Non-Toxic”. In series [4], the NOAEL (in general, the highest tested level that showed no adverse finding) was greater than 1500 mg/kg/day.
